Data from PMC3322254 (Biochemical Pharmacology, 2012).

How the values were obtained:
hA3AR [1] = target: T1, hA3AR (Homo sapiens, UniProt P0DMS8); assay: Radioligand membrane binding assay with [125I]I-AB-MECA
T1 sequence (P0DMS8 1-318): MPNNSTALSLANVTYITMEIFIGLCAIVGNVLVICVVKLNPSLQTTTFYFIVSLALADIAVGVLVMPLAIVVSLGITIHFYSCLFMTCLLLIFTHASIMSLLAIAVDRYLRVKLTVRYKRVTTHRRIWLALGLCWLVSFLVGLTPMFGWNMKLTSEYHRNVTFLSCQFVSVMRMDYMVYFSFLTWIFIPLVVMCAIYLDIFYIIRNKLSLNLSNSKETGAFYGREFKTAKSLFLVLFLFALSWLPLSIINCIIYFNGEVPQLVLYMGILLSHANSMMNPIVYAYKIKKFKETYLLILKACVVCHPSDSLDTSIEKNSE
Method in brief: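 Membranes came from CHO (hA1, hA3) or HEK293 (hA2A) cells, homogenized in 50 mM Tris-HCl pH 7.5 with 10 mM MgCl2, pelleted at 20,000 × g and stored at −80 °C with 3 units/ml adenosine deaminase. Protein was measured by Bradford. […] Ki values were obtained at each subtype.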

hA3AR [2] = target: T1, hA3AR; assay: Fluorescent ligand binding
Method in brief: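 hA3AR-CHO cells were incubated in medium at 37 °C, 5% CO2. Preliminary screen: 1 h with conjugates at 1.5–20 μM or tracer at 10 nM. Saturation: tracer 2.5–250 nM for 1 h. Kinetics: 10 nM tracer, read from 5 min to 3 h, with dissociation started at 90 min by 10 μM non-fluorescent A3AR antagonist. Cells were EDTA-detached and read by flow cytometry; MFI was corrected for autofluorescence and converted to MESF using bead calibration.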

A2AAR = A2AAR (Homo sapiens, UniProt P29274); assay: FCM binding of MRS5449 to HEK cells expressing the A2AAR
Method in brief: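 Stably transfected lines grew in DMEM/F12 (1:1) with 10% FBS, 2 mM L-glutamine and penicillin/streptomycin: A1AR CHO cells under 500 μg/ml hygromycin B, A2AAR HEK293 cells under 800 μg/ml G418. Cells were seeded about 400,000/well and grown 24 h at 37 °C, 5% CO2. At about 80% confluency the medium was refreshed and the fluorescent tracer added. Cells were then washed, detached with 0.2% EDTA and read by flow cytometry (488 nm excitation), with autofluorescence subtracted.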

A2AAR, sequence (P29274 whole entry): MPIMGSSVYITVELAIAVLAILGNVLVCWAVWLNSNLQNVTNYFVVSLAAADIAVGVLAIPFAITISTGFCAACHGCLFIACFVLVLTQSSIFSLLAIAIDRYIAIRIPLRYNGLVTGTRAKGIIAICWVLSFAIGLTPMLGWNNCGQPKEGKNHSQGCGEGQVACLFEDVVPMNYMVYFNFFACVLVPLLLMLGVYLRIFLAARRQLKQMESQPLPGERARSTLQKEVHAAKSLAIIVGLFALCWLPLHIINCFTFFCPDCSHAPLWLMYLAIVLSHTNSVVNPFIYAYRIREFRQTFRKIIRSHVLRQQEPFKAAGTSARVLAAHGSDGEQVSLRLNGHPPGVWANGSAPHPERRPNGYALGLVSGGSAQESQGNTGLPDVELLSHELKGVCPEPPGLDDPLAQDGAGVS

Ki (hA3AR [1]; read-out: A3 Ki, CHO cells stably expressing hA3AR, agonist radioligand [125I]I-AB-MECA): 6.4 ± 2.5 nM | selectivity for the A3AR (hA3AR [1]; versus hA1 and hA2AARs, from radioligand Ki values): over 10 fold | Nonspecific binding, % of total binding (hA3AR [2]; 10 nM MRS5449, in presence of 10 μM MRS1220 or 10 μM Cl-IB-MECA or in control CHO cells): less than 1% | fluorescence emission (MFI) of cell-bound ligand (hA3AR [2]; preliminary FCM, 1 h, 37 °C, 1.5-20 μM for 1-6, 10 nM MRS5449): sufficiently high MFI | binding compared with the binding to the A3AR (expressed as 100%) (A2AAR): 0.5%
Compound: N=c1ccc2c(-c3ccc(C(=O)NCCCCCCn4cc(CCCC(=O)Nc5nc6ccc(Cl)cc6c6nc(-c7ccco7)nn56)nn4)cc3C(=O)O)c3ccc(N)c(S(=O)(=O)O)c3oc-2c1S(=O)(=O)O [Compound 9, 2-(6-Amino-3-iminio-4,5-disulfonato-3H-xanthen-9-yl)-5-((6-(4-(4-((9-chloro-2-(furan-2-yl)-[1,2,4]triazolo[1,5-c]quinazolin-5-yl)amino)-4-oxobutyl)-1H-1,2,3-triazol-1-yl)hexyl)carbamoyl)benzoate]
